Most compounds without a hit are left out; they make up all but 3.5% or so of the library.
rRNA inh HTS – reduced GFP signal of wild-type E. coli, primary screen, bacterial rRNA inhibitor project, GFP/RFP fluorescence, OD600, single point; E. coli WT GFP vs humanized-ribosome RFP mutants, 24 h; hits give low values; DMSO median 0, no signal -100; GFP signal change (wild-type ribosome), % (no concentration beside the values); 350,000 tested, 1.6% active; AID 720706, 2013;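 active means significant combined selectivity score with lowered wild-type GFP, culture density cut under 30%, mutant RFP and density less affected; inactive means any of these conditions unmet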
PGC1a acetyl inh – inhibitors of PGC1a acetylation signal, primary screen, cell-based, U2OS, AlphaScreen, inhibitor mode | 350,000 tested, 0.17% active | AlphaScreen anti-acetyl-lysine; with virally co-expressed GCN5 acetyltransferase | inhibition, % at 15.6 µM;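 active means every replicate shows inhibition of at least 40%; inconclusive means mean inhibition at least 40% but some replicate below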;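 further: 0% = neutral control wells and 100% = positive control wells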
Env fusion inh – inhibitors of HIV-1 Env-driven cell-cell fusion, primary screen, HeLa-JRFL effector, CEM21 target cells, luciferase | inhibition, % at 12.3 µM | 360,000 tested, 1.1% active;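 active means mean replicate inhibition score of at least 50 and every replicate individually at or above 50; inconclusive means only one of the two criteria met; inactive means mean below 50 and not all replicates reaching 50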;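 further: 0% = plate neutral controls and 100% = maraviroc near 300 nM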
DENV2 CPE rescue – inhibitors of DENV2 cytopathic effect, primary screen, cell-based, plate reader, single concentration | DENV2-infected cells, cytopathic effect rescue | CPE inhibition, % at 9.99 µM | 350,000 tested, 1.7% active; in the data active means CPE inhibition above about 20%, passing the limit was not always enough; inconclusive means no clear call, values can overlap the other calls; tested in BHK-21 cells;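 further: 0% = median of neutral control wells and 100% = median of positive control wells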
FN deposit inh – inhibitors of fibronectin matrix deposition, primary screen, AH1F cells, Alexa488-fibronectin fluorescence, plate reader. AH1F fibroblasts, overnight. inhibition, % at 12.6 µM. 350,000 tested, 0.086% active;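 active means mean inhibition across replicates of 30% or more, regardless of how many single replicates reach that level; inconclusive means mean under 30% yet at least half of replicates reach 30%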;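 further: positive control wells lacked labelled fibronectin entirely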
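Schedule: 1 h cell adhesion before compound, then overnight fibronectin incubation; test system: AH1F fibroblast monolayer depositing Alexa488-labelled fibronectin into matrix; quantity: 10000 AH1F cells per well; probe or stimulus: fluorescent fibronectin at 24 nM final; signal: fluorescence, ex 485 nm, em 525 nm; evaluation: percent inhibition as loss of matrix-bound fibronectin fluorescence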
PglD DTNB – C. jejuni PglD acetyltransferase inhibitors, primary screen, biochemical, DTNB colorimetric, single point. UDP-N-acetylbacillosamine N-acetyltransferase PglD (Campylobacter jejuni). purified PglD enzyme, DTNB colorimetric CoA detection. 360,000 tested, 0.098% active. AID 602405, 2012. inhibition, % at 12.5 µM; in the data active means inhibition above about 16%, passing the limit was not always enough; inconclusive means no clear call, values can overlap the other calls
The depositor's hits bear a star; ? = inconclusive; nt = not tested or not shown; [ ] = another dose, or the depositor's remark.

SMILES	rRNA inh HTS	PGC1a acetyl inh	Env fusion inh	DENV2 CPE rescue	FN deposit inh	PglD DTNB
O=C(Cc1ccccc1)NCC(=O)OCC(=O)c1ccccc1Cl	nt	nt	9	-2	3	3
COc1cc(C(=O)NCCNc2nc3c(C)cccc3cc2C#N)cc(OC)c1OC	4	9	-43	?	5	4
CCOC(=O)/C(C(N)=NC)=C(\O)c1ccccc1	nt	5	nt	nt	nt	-3
COC(=O)C1=C(C)N(C)C(=NCc2ccccc2)NC1c1ccccc1 (centres undefined)	19	nt	-5	-8	9	nt
C[C@@H]1CN([C@H](C)CO)C(=O)Cc2cc(NC(=O)Cn3cnnn3)ccc2O[C@@H]1CN(C)S(=O)(=O)c1cn(C)cn1	2	4	-9[16.7 µM]	?	nt	2
C[C@@H]1CN([C@H](C)CO)C(=O)Cc2cc(NS(=O)(=O)c3ccc(Cl)cc3)ccc2O[C@H]1CN(C)C(=O)NC1CCCCC1	1	-3	nt	37*	3	2
COc1ccc(CN(C)C[C@H]2Oc3ccc(NC(=O)C4CCCCC4)cc3C(=O)N([C@@H](C)CO)C[C@H]2C)cc1	2	-5	-15[16.7 µM]	25*	nt	0
COCC(=O)N1CCCCN2[C@H](C1)[C@@H](c1ccc(C#Cc3ccccc3)cc1)[C@@H]2CO	-58	-5	nt	28*	nt	3
O=C(Nc1cccc(F)c1)N1CCCCN2[C@@H](CO)[C@H](c3ccc(C#CC4CC4)cc3)[C@@H]2C1	-59	-14	nt	3	nt	4
O=C(c1cc(COc2ccc(F)cc2F)on1)N1CCCC(c2ccccc2)C1 (centres undefined)	-22*	9	0	-6	nt	nt
C[C@H]1CN([C@@H](C)CO)S(=O)(=O)c2ccc(C3=CCCCC3)cc2O[C@H]1CN(C)C(=O)Cc1cccnc1	-4	-11	5[16.7 µM]	15	nt	14
C[C@@H]1CN([C@@H](C)CO)C(=O)Cc2cc(NC(=O)Nc3cccc4ccccc34)ccc2O[C@H]1CN(C)S(=O)(=O)c1ccccc1	-1	2	5[16.7 µM]	-13	nt	2
C[C@@H]1CN([C@@H](C)CO)C(=O)Cc2cc(NS(=O)(=O)c3ccc(F)cc3)ccc2O[C@H]1CN(C)Cc1ccc(Cl)c(Cl)c1	1	34	100*[16.7 µM]	nt	nt	nt
CC(C)(C)S(=O)(=O)/C(C#N)=N/Nc1ccc(Cl)cc1	-51	7	58*	-7	4	nt
Fc1ccccc1CNCCC(Cc1ccccc1)c1ccc2c(c1)OCO2 (centres undefined)	-51*	nt	-29	2	6	0
C[C@H](CO)N1C[C@H](C)[C@@H](CN(C)C(=O)Nc2ccccc2)Oc2c(NC(=O)Nc3cccc4ccccc34)cccc2C1=O	1	5	-9[16.7 µM]	0	nt	12
C[C@H](CO)N1C[C@H](C)[C@@H](CN(C)S(=O)(=O)c2cn(C)cn2)Oc2ccc(NS(C)(=O)=O)cc2CC1=O	4	10	15[16.7 µM]	nt	nt	-1
COc1cccc(S(=O)(=O)N(C)C[C@@H]2Oc3cc(C#CCC(C)C)ccc3S(=O)(=O)N([C@H](C)CO)C[C@H]2C)c1	4	4	71*[16.7 µM]	10	9	2
COC(=O)C(Cc1ccccc1)NC(=O)C12CC3CC(CC(C3)C1)C2 (centres undefined)	-34*	nt	14	2	4	nt
COC(=O)c1[nH]c2cc(OC)c(OC)cc2c1/C=N/Nc1ccccc1	-19*	nt	-15	5	-1	nt
COc1ccc(OC)c(-c2cc(C(=O)Nc3c(C)nn(Cc4ccc(Cl)cc4)c3C)no2)c1	nt	6	87*	nt	5	-1
Cc1cccc(-n2c(-c3ccco3)n[nH]c2=S)c1	nt	11	nt	nt	6	1
COc1ccc(NC(=O)COC(=O)c2c(C)noc2C)c(OC)c1	nt	2	nt	nt	nt	nt
O=C1C(=O)N(c2ccccc2)C(c2ccccc2[N+](=O)[O-])/C1=C(\O)c1ccccc1 (centres undefined)	nt	nt	-16	6	-4	-2
COc1ccc(CN(C)C[C@H]2OCCCC[C@@H](C)Oc3ccc(NC(=O)Nc4ccc(C(F)(F)F)cc4)cc3C(=O)N([C@H](C)CO)C[C@H]2C)cc1	-3	21	6[16.7 µM]	3	nt	-2
SMILES	rRNA inh HTS	PGC1a acetyl inh	Env fusion inh	DENV2 CPE rescue	FN deposit inh	PglD DTNB
COc1ccc(C2C(C(C)=O)=C(O)C(=O)N2c2ccc(C)cc2)cc1 (centres undefined)	-24*	nt	2	1	-3	-2
COc1ccc(CNC(=O)CCS(=O)(=O)c2ccc3c(c2)NC(=O)CS3)cc1	0	3	13	35*	0	-5
Cc1ccc(-c2nn(-c3ccccc3Cl)cc2C(=O)NCC2CCCO2)cc1 (centres undefined)	-9	nt	9	30*	-7	nt
O=C(C[C@@H]1CC[C@H]2[C@@H](COC[C@@H](O)CN2C(=O)c2ccc(F)cc2)O1)NCc1cccc(F)c1	5	7	nt	-6	-12	2
COc1ccc(NC(=O)N(C)C[C@H]2Oc3ccc(NC(=O)CCCN(C)C)cc3C(=O)N([C@@H](C)CO)C[C@@H]2C)cc1	5	-2	nt	-2	nt	5
Cc1noc(C)c1NC(=O)Nc1cccc2c1O[C@H](CN(C)S(=O)(=O)c1ccc(Cl)cc1)[C@@H](C)CN([C@H](C)CO)C2=O	4	2	0[16.7 µM]	-1	nt	4
COc1ccc(-c2cn[nH]c2-c2ccc(OC)cc2O)cc1	8	nt	58*	-9	-9	nt
COc1cccc(CC(=O)Nc2nc(-c3cc(OC)ccc3OC)cs2)c1	-24*	nt	-1	nt	8	nt
NS(=O)(=O)c1ccc(N=Nc2ccc(O)c3ncccc23)cc1	14	nt	61*	0	4	nt
CO[C@@H]1CN(C)C(=O)c2ccc(NC(=O)Nc3cccc(F)c3)cc2OC[C@@H](C)N(C(C)=O)C[C@@H]1C	-4	10	-1[16.7 µM]	-6	-12	1
COc1ccccc1CNc1ccc(Br)cn1	-29*	-1	-31	-5	-14	6
C[C@@H](NC(=O)C[C@H]1C=C[C@@H](NC(=O)C2CCOCC2)[C@H](CO)O1)c1ccccc1	1	-4	5[16.7 µM]	-9	nt	2
C[C@@H]1CN([C@H](C)CO)C(=O)c2cc(C#C[C@@H](C)O)cnc2O[C@@H]1CN(C)C(=O)CC1CC1	3	13	-11[16.7 µM]	-5	2	3
CCOc1ccc(NC(=S)NNC(=S)Nc2cccc(C(F)(F)F)c2)cc1	-28*	nt	-9	15	0	nt
CC(C)(C)[C@H]1C=C(C(=O)N2CCCCCCC2)O[C@@H](OCc2ccc(CO)cc2)C1	nt	-18	35[16.7 µM]	29*	nt	nt
